The target of this experiment is T1, N-arachidonyl glycine receptor (Homo sapiens, UniProt Q14330).
T1 sequence (Q14330 whole entry): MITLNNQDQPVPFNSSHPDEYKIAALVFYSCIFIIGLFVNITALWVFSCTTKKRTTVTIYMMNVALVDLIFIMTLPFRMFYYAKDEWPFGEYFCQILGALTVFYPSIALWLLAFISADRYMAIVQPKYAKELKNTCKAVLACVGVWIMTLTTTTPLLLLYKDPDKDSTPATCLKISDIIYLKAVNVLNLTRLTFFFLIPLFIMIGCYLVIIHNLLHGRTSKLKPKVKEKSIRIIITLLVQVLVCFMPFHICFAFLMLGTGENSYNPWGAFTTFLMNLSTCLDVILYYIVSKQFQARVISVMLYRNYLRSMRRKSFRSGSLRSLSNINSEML
Nature of the experiment: […] at Prolink1-tagged human GPR18 receptor expressed in CHO cells assessed as […] by measuring 2-(3-(6-(4-chlorophenoxy)hexyloxy)benzylidene)-6,7-dihydro-2H-imidazo[2,1-b][1,3]thiazin-3(5H)-one IC50 at 1 uM after 90 mins by beta-galactosidase based topcount luminescence analysis. In short, it runs like this: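 Human GPR18 stably expressed in CHO cells, β-arrestin enzyme complementation. Antagonist concentration-inhibition curves run against a fixed 1 μM agonist stimulus. IC50 and maximal inhibition derived from curves; means of three independent experiments, each in duplicate.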

SMILES strings stand for the structures. pIC50: −log10 of the molar value.

The pIC50 is the IC50 on a negative log10 scale, so that one unit is a factor of ten.

For `Cn1c(=O)c2c(nc3n2CCCN3CCc2c[nH]c3ccccc23)n(C)c1=O` [9-(2-(1H-indol-3-yl)ethyl)-1,3-dimethyl-6,7,8,9-tetrahydropyrimido[1,2-a]purine-2,4(1H,3H)-dione], the pIC50 was 6.03.

These data come from BindingDB's records for doi:10.1021/acsmedchemlett.0c00208 (University of Bonn, 2020).
